Results as given in ChEMBL document CHEMBL5724801, “EUbOPEN Chemogenomics Library - Multiplex” (2024).
Several values for one entry are separate records, joined by “and”; a condition that tells them apart may be missing. Identical values can stand only once.

Test system: Fibroblast
Assay: Multiplex assay against human fibroblast
Assay type: toxicity, cell-based
Outline: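 Imaging took place on a CQ1 microscope at 37°C and 5% CO2 once compound had been added to live cells stained at seeding with Hoechst33342, BioTracker Green Microtubule Cytoskeleton Dye, MitoTracker Red and Annexin V Alexa Fluor 680. CellPathfinder machine-learning gating classed cells as Hoechst high-intensity objects or normal cells, classed normal cells as having healthy, pyknosed or fragmented nuclei, and classed pyknosed cells as mitotic or apoptotic. Tubulin, mitochondrial-mass and membrane-permeability phenotypes are per cents of the healthy-nucleus cells.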

[1] = 12 h, 1 µM, compound concentration 1 uM
[2] = 12 h, 10 µM, compound concentration 10 uM
[3] = 24 h, 1 µM, compound concentration 1 uM
[4] = 24 h, 10 µM, compound concentration 10 uM
[5] = 48 h, 1 µM, compound concentration 1 uM
[6] = 48 h, 10 µM, compound concentration 10 uM

COc1cccc2c1c(NS(=O)(=O)c1ccc(Cl)s1)nn2Cc1cccc(CNC(=O)C(C)(C)O)c1
Population Apoptotic (%) [1]: 43% and 33% | Population Fragmented Nuclei (%) [1]: 16% and 26% | Population Healthy Nuclei (%) [1]: 66% and 54% | Population Hoechst High Intensity Objects (%) [1]: 0% | Population Membrane Permeable-Phenotype (%) [1]: 1% and 4% | Population Mitochondria Different-Phenotype (%) [1]: 2% and 1% | Population Mitotic Cells (%) [1]: 56% and 66% | Population Normal (%) [1]: 99% and 100% | Population Pyknosed Nuclei (%) [1]: 17% and 18% | Population Tubulin-Different-Phenotype (%) [1]: 27% and 18% | Total Cell Count [1]: 134 and 112 | Population Apoptotic (%) [2]: 42% and 41% | Population Fragmented Nuclei (%) [2]: 13% and 24% | Population Healthy Nuclei (%) [2]: 72% and 55% | Population Hoechst High Intensity Objects (%) [2]: 2% and 7% | Population Membrane Permeable-Phenotype (%) [2]: 1% and 7% | Population Mitochondria Different-Phenotype (%) [2]: 11% and 4% | Population Mitotic Cells (%) [2]: 57% and 58% | Population Normal (%) [2]: 97% and 92% | Population Pyknosed Nuclei (%) [2]: 13% and 19% | Population Tubulin-Different-Phenotype (%) [2]: 37% and 55% | Total Cell Count [2]: 211 and 174 | Population Apoptotic (%) [3]: 55% and 50% | Population Fragmented Nuclei (%) [3]: 19% and 28% | Population Healthy Nuclei (%) [3]: 68% and 49% | Population Hoechst High Intensity Objects (%) [3]: 2% and 1% | Population Membrane Permeable-Phenotype (%) [3]: 2% and 7% | Population Mitochondria Different-Phenotype (%) [3]: 3% and 5% | Population Mitotic Cells (%) [3]: 44% and 50% | Population Normal (%) [3]: 97% and 98% | Population Pyknosed Nuclei (%) [3]: 12% and 22% | Population Tubulin-Different-Phenotype (%) [3]: 28% and 35% | Total Cell Count [3]: 144 and 110 | Population Apoptotic (%) [4]: 48% and 50% | Population Fragmented Nuclei (%) [4]: 11% and 22% | Population Healthy Nuclei (%) [4]: 74% and 55% | Population Hoechst High Intensity Objects (%) [4]: 2% and 8% | Population Membrane Permeable-Phenotype (%) [4]: 1% and 6% | Population Mitochondria Different-Phenotype (%) [4]: 7% and 2% | Population Mitotic Cells (%) [4]: 52% and 50% | Population Normal (%) [4]: 97% and 92% | Population Pyknosed Nuclei (%) [4]: 13% and 22% | Population Tubulin-Different-Phenotype (%) [4]: 30% and 48% | Total Cell Count [4]: 190 and 175 | Population Apoptotic (%) [5]: 62% and 75% | Population Fragmented Nuclei (%) [5]: 21% and 26% | Population Healthy Nuclei (%) [5]: 66% and 60% | Population Hoechst High Intensity Objects (%) [5]: 5% and 2% | Population Membrane Permeable-Phenotype (%) [5]: 1% and 8% | Population Mitochondria Different-Phenotype (%) [5]: 5% and 3% | Population Mitotic Cells (%) [5]: 37% and 25% | Population Normal (%) [5]: 94% and 97% | Population Pyknosed Nuclei (%) [5]: 12% | Population Tubulin-Different-Phenotype (%) [5]: 30% and 55% | Total Cell Count [5]: 135 and 99 | Population Apoptotic (%) [6]: 63% and 51% | Population Fragmented Nuclei (%) [6]: 13% and 33% | Population Healthy Nuclei (%) [6]: 73% and 49% | Population Hoechst High Intensity Objects (%) [6]: 5% and 6% | Population Membrane Permeable-Phenotype (%) [6]: 3% | Population Mitochondria Different-Phenotype (%) [6]: 10% and 4% | Population Mitotic Cells (%) [6]: 36% and 48% | Population Normal (%) [6]: 94% and 93% | Population Pyknosed Nuclei (%) [6]: 12% and 17% | Population Tubulin-Different-Phenotype (%) [6]: 40% and 43% | Total Cell Count [6]: 187

CCOc1c2c(c(OCC)c3ncccc13)CN(c1ccc(CS(=O)(=O)NC(=O)Cc3ccccc3OC)cc1C)C2=O
Population Apoptotic (%) [1]: 44% and 38% | Population Fragmented Nuclei (%) [1]: 15% and 37% | Population Healthy Nuclei (%) [1]: 68% and 42% | Population Hoechst High Intensity Objects (%) [1]: 0% and 4% | Population Membrane Permeable-Phenotype (%) [1]: 1% and 8% | Population Mitochondria Different-Phenotype (%) [1]: 3% and 2% | Population Mitotic Cells (%) [1]: 55% and 61% | Population Normal (%) [1]: 99% and 95% | Population Pyknosed Nuclei (%) [1]: 15% and 19% | Population Tubulin-Different-Phenotype (%) [1]: 23% and 62% | Total Cell Count [1]: 120 and 111 | Population Apoptotic (%) [2]: 35% and 21% | Population Fragmented Nuclei (%) [2]: 15% and 19% | Population Healthy Nuclei (%) [2]: 63% and 50% | Population Hoechst High Intensity Objects (%) [2]: 1% and 3% | Population Membrane Permeable-Phenotype (%) [2]: 1% and 7% | Population Mitochondria Different-Phenotype (%) [2]: 6% and 8% | Population Mitotic Cells (%) [2]: 64% and 78% | Population Normal (%) [2]: 98% and 96% | Population Pyknosed Nuclei (%) [2]: 21% and 29% | Population Tubulin-Different-Phenotype (%) [2]: 27% and 54% | Total Cell Count [2]: 161 and 146 | Population Apoptotic (%) [3]: 56% and 46% | Population Fragmented Nuclei (%) [3]: 13% and 37% | Population Healthy Nuclei (%) [3]: 67% and 32% | Population Hoechst High Intensity Objects (%) [3]: 3% and 2% | Population Mitochondria Different-Phenotype (%) [3]: 3% | Population Mitotic Cells (%) [3]: 43% and 53% | Population Normal (%) [3]: 96% and 97% | Population Pyknosed Nuclei (%) [3]: 18% and 29% | Population Tubulin-Different-Phenotype (%) [3]: 23% and 69% | Total Cell Count [3]: 127 and 104 | Population Apoptotic (%) [4]: 42% | Population Fragmented Nuclei (%) [4]: 17% and 25% | Population Healthy Nuclei (%) [4]: 66% and 49% | Population Hoechst High Intensity Objects (%) [4]: 3% and 4% | Population Membrane Permeable-Phenotype (%) [4]: 1% and 5% | Population Mitochondria Different-Phenotype (%) [4]: 2% | Population Mitotic Cells (%) [4]: 57% | Population Normal (%) [4]: 96% and 95% | Population Pyknosed Nuclei (%) [4]: 15% and 25% | Population Tubulin-Different-Phenotype (%) [4]: 19% and 50% | Total Cell Count [4]: 171 and 142 | Population Apoptotic (%) [5]: 57% and 66% | Population Fragmented Nuclei (%) [5]: 18% and 47% | Population Healthy Nuclei (%) [5]: 66% and 40% | Population Hoechst High Intensity Objects (%) [5]: 3% and 5% | Population Membrane Permeable-Phenotype (%) [5]: 1% and 5% | Population Mitochondria Different-Phenotype (%) [5]: 3% and 7% | Population Mitotic Cells (%) [5]: 42% and 33% | Population Normal (%) [5]: 96% and 94% | Population Pyknosed Nuclei (%) [5]: 15% and 12% | Population Tubulin-Different-Phenotype (%) [5]: 26% and 72% | Total Cell Count [5]: 128 and 105 | Population Apoptotic (%) [6]: 71% and 29% | Population Fragmented Nuclei (%) [6]: 16% and 34% | Population Healthy Nuclei (%) [6]: 63% and 45% | Population Hoechst High Intensity Objects (%) [6]: 7% and 9% | Population Membrane Permeable-Phenotype (%) [6]: 1% and 7% | Population Mitochondria Different-Phenotype (%) [6]: 2% and 5% | Population Mitotic Cells (%) [6]: 28% and 70% | Population Normal (%) [6]: 92% and 90% | Population Pyknosed Nuclei (%) [6]: 20% | Population Tubulin-Different-Phenotype (%) [6]: 20% and 51% | Total Cell Count [6]: 171 and 131
